Measured values as given in ChEMBL document CHEMBL4017497, “Structure-Affinity Relationships and Structure-Kinetics Relationships of Pyrido[2,1-f]purine-2,4-dione Derivatives as Human Adenosine A3 Receptor Antagonists” (J Med Chem, 2017).

Assays:
[1] = target: T1, Adenosine receptor A3 (Homo sapiens) (UniProt P0DMS8); test: Displacement of [3H]PSB-11 from human adenosine A3 receptor expressed on CHO cell membranes assessed as dissociation rate constant after 120 mins by scintillation spectrometry
T1 sequence (whole entry): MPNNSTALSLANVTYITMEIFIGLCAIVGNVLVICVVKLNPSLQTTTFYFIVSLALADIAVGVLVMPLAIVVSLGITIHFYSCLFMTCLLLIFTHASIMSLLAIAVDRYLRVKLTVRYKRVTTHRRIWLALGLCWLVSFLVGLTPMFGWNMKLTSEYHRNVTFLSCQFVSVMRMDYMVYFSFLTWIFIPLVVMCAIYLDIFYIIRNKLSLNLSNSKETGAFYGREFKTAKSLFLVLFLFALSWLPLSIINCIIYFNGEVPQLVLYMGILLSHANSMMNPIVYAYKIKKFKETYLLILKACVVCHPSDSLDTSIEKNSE

[2] = target: T1, Adenosine receptor A3 (Homo sapiens); test: Displacement of [3H]PSB-11 from human adenosine A3 receptor expressed on CHO cell membranes assessed as association rate constant after 120 mins by scintillation spectrometry
[3] = target: T1, Adenosine receptor A3 (Homo sapiens); test: Displacement of [3H]PSB-11 from human adenosine A3 receptor expressed on CHO cell membranes assessed as kinetic rate index at IC50 measured after 240 mins by scintillation spectrometry
Summary of the method: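 Dual-point competition association at 10 °C. […] Specific binding read at 20 min (t1) and 240 min (t2); KRI derived from these two time points. n = 2 or 3.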

[4] = target: T1, Adenosine receptor A3 (Homo sapiens); test: (§1) Displacement of [3H]PSB-11 from human adenosine A3 receptor expressed on CHO cell membranes after 2 hrs by scintillation spectrometry
Adenosine receptor A3 [5] = target: T2, Adenosine receptor A3 (Homo sapiens, UniProt P0DMS8); test: as §1
T2 sequence (P0DMS8 whole entry): T1 sequence (whole entry)

Adenosine receptor A3 [6] = target: T2, Adenosine receptor A3; test: Antagonist activity at human adenosine A3 receptor expressed in CHO cell membranes assessed as inhibition of 2-Cl-IB-MECA-induced [35S]GTPgammaS binding preincubated with or without for 60 mins followed by addition of 2-Cl-IB-MECA and [35S]GTPgammaS measured after 30 mins; assay type: functional; conditions: read-out: pA2 (converted)
Adenosine receptor A3 [7] = target: T2, Adenosine receptor A3; test: Antagonist activity at human adenosine A3 receptor expressed in CHO cell membranes assessed as inhibition of 2-Cl-IB-MECA-induced [35S]GTPgammaS binding measured after 30 mins; assay type: functional; conditions: read-out: pA2 (converted)
Summary of the method: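 CHOhA3 membranes (15 μg) in 50 mM Tris-HCl, 5 mM MgCl2, 1 mM EDTA, 0.05% BSA, 1 mM DTT, pH 7.4, with 1 μM GDP and 5 μg saponin. […] 2-Cl-IB-MECA 0.1 nM–10 μM with ~0.3 nM [35S]GTPγS, 30 min at 25 °C. Filtration. Schild analysis from EC50 shifts gives pA2 and slope.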

Compound	K [1]	K [2]	Activity index [3]	inhibition [4]	Ki (Adenosine receptor A3 [5])	Kb (Adenosine receptor A3 [6])	Kb (Adenosine receptor A3 [7])
COc1ccn2c(c1)nc1c2c(=O)n(CC2CC2)c(=O)n1Cc1ccc(Cl)c(Cl)c1	5.3 ×10⁻⁵ /s	1 ×10⁵ /M/s	3.12	Dose-dependent effect	5.3 nM		
COc1ccn2c(c1)nc1c2c(=O)n(CCC(C)C)c(=O)n1Cc1ccccc1			1.39	Dose-dependent effect	3.5 nM		
CCc1ccc(Cn2c(=O)n(CC3CC3)c(=O)c3c2nc2cc(OC)ccn23)cc1			0.81	Dose-dependent effect	0.71 nM		
COc1ccn2c(c1)nc1c2c(=O)n(CC2CC2)c(=O)n1Cc1ccc(Cl)cc1	8.2 ×10⁻⁴ /s	3 ×10⁶ /M/s	1.11	Dose-dependent effect	1.2 nM		
COc1ccn2c(c1)nc1c2c(=O)n(CCCO)c(=O)n1Cc1ccccc1			1.04	Dose-dependent effect	81 nM		
COc1ccn2c(c1)nc1c2c(=O)n(CC2CC2)c(=O)n1Cc1cccc(Cl)c1	4.7 ×10⁻⁴ /s	8.2 ×10⁵ /M/s	0.89	Dose-dependent effect	4.9 nM		
COc1ccn2c(c1)nc1c2c(=O)n(CC2CC2)c(=O)n1Cc1ccccc1	6 ×10⁻⁵ /s	2.8 ×10⁶ /M/s	2.68	Dose-dependent effect	1 nM		
CCCCCn1c(=O)c2c(nc3cc(OC)ccn32)n(Cc2ccccc2)c1=O	6 ×10⁻⁴ /s	1.1 ×10⁶ /M/s	1.11	Dose-dependent effect	3.5 nM		
COc1ccn2c(c1)nc1c2c(=O)n(CCC(C)(C)C)c(=O)n1Cc1ccccc1			0.95	Dose-dependent effect	8 nM		
COc1ccn2c(c1)nc1c2c(=O)[nH]c(=O)n1Cc1ccccc1	1.4 ×10⁻² /s	5.3 ×10⁵ /M/s	0.38	Dose-dependent effect	108 nM	158 nM	63.1 nM
COc1ccn2c(c1)nc1c2c(=O)n(C[Si](C)(C)C)c(=O)n1Cc1ccccc1			1.36	Dose-dependent effect	2.7 nM		
CCCCn1c(=O)c2c(nc3cc(OC)ccn32)n(Cc2ccccc2)c1=O			1.29	Dose-dependent effect	1.5 nM		
CCCCCCn1c(=O)c2c(nc3cc(OC)ccn32)n(Cc2ccccc2)c1=O	8.2 ×10⁻⁵ /s	2.3 ×10⁵ /M/s	2.18	Dose-dependent effect	2.8 nM		
COc1ccn2c(c1)nc1c2c(=O)n(CC2CC2)c(=O)n1Cc1cccc(C)c1			1.18	Dose-dependent effect	1.5 nM		
CCn1c(=O)c2c(nc3cc(OC)ccn32)n(Cc2ccccc2)c1=O			0.8	Dose-dependent effect	10.7 nM		
COc1ccn2c(c1)nc1c2c(=O)n(C)c(=O)n1Cc1ccccc1			0.54	Dose-dependent effect	20.8 nM		
CCCCCCCn1c(=O)c2c(nc3cc(OC)ccn32)n(Cc2ccccc2)c1=O	6.2 ×10⁻⁵ /s	4.2 ×10⁵ /M/s	4.06	Dose-dependent effect	6.8 nM		
COc1ccn2c(c1)nc1c2c(=O)n(CC2CCC2)c(=O)n1Cc1ccccc1			1.48	Dose-dependent effect	2.7 nM		
C=CCn1c(=O)c2c(nc3cc(OC)ccn32)n(Cc2ccccc2)c1=O			0.72	Dose-dependent effect	5.9 nM		
COCCn1c(=O)c2c(nc3cc(OC)ccn32)n(Cc2ccccc2)c1=O	6.3 ×10⁻⁴ /s	4.3 ×10⁵ /M/s	0.7	Dose-dependent effect	23 nM		
COc1ccn2c(c1)nc1c2c(=O)n(CC2CC2)c(=O)n1Cc1ccc(C)cc1				Dose-dependent effect			
C#CCn1c(=O)c2c(nc3cc(OC)ccn32)n(Cc2ccccc2)c1=O			1.2	Dose-dependent effect	4.3 nM		
COc1ccn2c(c1)nc1c2c(=O)n(CC2CC2)c(=O)n1Cc1ccc(Br)cc1			1.19	Dose-dependent effect	1.2 nM		
CCCn1c(=O)c2c(nc3cc(OC)ccn32)n(Cc2ccccc2)c1=O	3.2 ×10⁻⁴ /s	8.5 ×10⁵ /M/s	0.99	Dose-dependent effect	3.2 nM		
COc1ccc(Cn2c(=O)n(CC3CC3)c(=O)c3c2nc2cc(OC)ccn23)cc1	7.8 ×10⁻⁵ /s	4.8 ×10⁵ /M/s	1.39	Dose-dependent effect	1.4 nM		
COc1ccn2c(c1)nc1c2c(=O)n(CC(C)(C)C)c(=O)n1Cc1ccccc1	1.1 ×10⁻⁴ /s	5.5 ×10⁵ /M/s	1.73	Dose-dependent effect	3.5 nM		
C=CCCn1c(=O)c2c(nc3cc(OC)ccn32)n(Cc2ccccc2)c1=O			1.23	Dose-dependent effect	1.4 nM		
COc1cccc(Cn2c(=O)n(CC3CC3)c(=O)c3c2nc2cc(OC)ccn23)c1	4.7 ×10⁻⁵ /s	4.8 ×10⁵ /M/s	2.24	Dose-dependent effect	0.38 nM		1.26 nM
COc1ccn2c(c1)nc1c2c(=O)n(CC2CC2)c(=O)n1CCc1ccccc1			1.09	Dose-dependent effect	7.7 nM		
COc1ccn2c(c1)nc1c2c(=O)n(CC(C)C)c(=O)n1Cc1ccccc1	2 ×10⁻⁴ /s	7.8 ×10⁵ /M/s	1.64	Dose-dependent effect	1.2 nM		
